Assay results taken from ChEMBL document CHEMBL1139530, “Synthesis and antibacterial properties of novel hydrolyzable cationic amphiphiles. Incorporation of multiple head groups leads to impressive antibacterial activity” (2005).

Tests used:
Assay type in all cases: functional
[1] = system: Shigella sonnei; test: Minimum bactericidal concentration against Shigella sonnei
Summary of the method: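 A single S. sonnei colony was grown in LB for 12 h at 37 °C with shaking to 10⁷-10⁸ cells/mL, then exposed in tubes to amphiphile from a sterile-water stock, or water as the control, for 5 h at 37 °C with shaking. Diluted samples were spread on LB agar and incubated 24 h at 37 °C. MBC is the lowest concentration leaving no colonies; the value is the mean of three experiments.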

[2] = system: Escherichia coli; test: Minimum bactericidal concentration against Escherichia coli
Summary of the method: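 E. coli from a freeze-dried ampule was streaked on LB agar (37 °C, 24 h), and a single colony was grown in LB for 10 h at 37 °C with shaking to 10⁸-10⁹ cells/mL. Amphiphile from a sterile-water stock, or water as the control, was incubated 5 h at 37 °C with shaking. Dilutions were spread on LB agar for 24 h at 37 °C. MBC is the lowest concentration with no colonies, averaged over three experiments.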

[3] = system: Enterococcus faecalis; test: Minimum bactericidal concentration against Enterococcus faecalis
Summary of the method: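 Spread-plate MBC in LB broth (pH ≈7). E. faecalis came from a blood agar colony and was grown 12 h at 37 °C with shaking to 10⁷-10⁸ cells/mL. Amphiphile was added from a sterile-water stock, with water as the control, then incubated 5 h at 37 °C with shaking. Dilutions were plated on LB agar for 24 h at 37 °C. MBC is the lowest concentration giving no colonies; the value is the mean of three experiments.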

[4] = system: Staphylococcus aureus; test: Minimum bactericidal concentration against Staphylococcus aureus
Summary of the method: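 S. aureus came from a blood agar colony and was grown in LB for 10 h at 37 °C with shaking to 10⁹-10¹⁰ cells/mL. Cells were exposed 5 h at 37 °C with shaking to amphiphile from a sterile-water stock, with water as the control. Dilutions were plated on LB agar for 24 h at 37 °C. MBC is the lowest concentration giving no colonies, averaged over three separate experiments.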

Row | Compound | MBC [1] [µM] | MBC [2] [µM] | MBC [3] [µM] | MBC [4] [µM]
1 | CCCCCCCCCCCCCCCC[n+]1ccccc1 [CETYLPYRIDINIUM BROMIDE] | 12.4 | 10.4 | 16.3 | 15.6
2 | CCCCCCCCCCCCCCC(COC(=O)C[N+](C)(C)C)COC(=O)C[N+](C)(C)C | 14.9 | 9.7 | 12 | 15.1
3 | CCCCCCCCCCCCCCC(COC(=O)C[n+]1ccccc1)(COC(=O)C[n+]1ccccc1)COC(=O)C[n+]1ccccc1 | 3.5 | 6.5 | 4.9 | 5.2
4 | CCCCCCCCCCCCCCC(COC(=O)C[N+](C)(C)C)(COC(=O)C[N+](C)(C)C)COC(=O)C[N+](C)(C)C | 9.6 | 7.3 | 9 | 11.3
5 | CCCCCCCCCCCCCCC(COC(=O)C[n+]1ccccc1)COC(=O)C[n+]1ccccc1 | 8.9 | 8.2 | 10.4 | 13.9
6 | Hexadecyl-trimethyl-ammonium bromide | 18.3 | 16.9 | 18.5 | 18.9
7 | CCCCCCCCCCCCCCCCOC(=O)C[N+](C)(C)C | 33.8 | 20.6 | 22.5 | 24.5
